Results as given in ChEMBL document CHEMBL2417509, “Synthesis and biological evaluation of prodigiosene conjugates of porphyrin, estrone and 4-hydroxytamoxifen” (2013).

Tests used:
Assay type in all cases: functional
[1] = tested on: HCT-116; assay: Cytotoxicity against human HCT116 cells after 2 days by sulforhodamine B assay; settings: HCT-116, 48 h
Method in brief: (§1)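 NCI60 multi-dose screen, 59 human tumour lines available. Cells exposed to compound across a 5-log mol/L concentration range for 2 days, then fixed and stained with sulphorhodamine B, optical density read. Growth inhibition calculated against time-zero control and untreated cells. GI50 derived from the dose series, average of two replicates.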

[2] = tested on: A549; assay: Cytotoxicity against human A549/ATCC cells after 2 days by sulforhodamine B assay; settings: A549, 48 h; method in brief: as §1
[3] = tested on: MCF7; assay: Cytotoxicity against human MCF7 cells after 2 days by sulforhodamine B assay; settings: MCF7, 48 h; method in brief: as §1
[4] = tested on: SF-295; assay: Cytotoxicity against human SF295 cells after 2 days by sulforhodamine B assay; settings: SF-295, 48 h; method in brief: as §1
[5] = Cytotoxicity against human Hs578T cells after 2 days by sulforhodamine B assay; settings: Hs-578T, 48 h; method in brief: as §1
[6] = tested on: SN12C; assay: Cytotoxicity against human SN12C cells after 2 days by sulforhodamine B assay; settings: 48 h; method in brief: as §1
[7] = tested on: NCI-H322M; assay: Cytotoxicity against human NCI-H322M cells after 2 days by sulforhodamine B assay; settings: 48 h; method in brief: as §1
[8] = tested on: CAKI-1; assay: Cytotoxicity against human CAKI-1 cells after 2 days by sulforhodamine B assay; settings: CAKI-1, 48 h; method in brief: as §1
[9] = tested on: SR; assay: Cytotoxicity against human SR cells after 2 days by sulforhodamine B assay; settings: 48 h
Method in brief: (§2)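 NCI DTP NCI60 multi-dose screen (59 human tumour lines available). Cells exposed to compound over a 5-log mol/L concentration range for 2 days, then fixed and stained with sulphorhodamine B, with optical density read. Growth inhibition calculated relative to time-zero cells and untreated cells, giving GI50 (half-maximal growth inhibition concentration). Average of two replicates.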

[10] = tested on: HT-29; assay: Cytotoxicity against human HT-29 cells after 2 days by sulforhodamine B assay; settings: HT-29, 48 h; method in brief: as §1
[11] = tested on: NCI-H226; assay: Cytotoxicity against human NCI-H226 cells after 2 days by sulforhodamine B assay; settings: NCI-H226, 48 h; method in brief: as §1
[12] = tested on: HCC 2998; assay: Cytotoxicity against human HCC2998 cells after 2 days by sulforhodamine B assay; settings: HCC 2998, 48 h; method in brief: as §1
[13] = tested on: UACC-257; assay: Cytotoxicity against human UACC257 cells after 2 days by sulforhodamine B assay; settings: UACC-257, 48 h; method in brief: as §2
[14] = tested on: OVCAR-4; assay: Cytotoxicity against human OVCAR4 cells after 2 days by sulforhodamine B assay; settings: OVCAR-4, 48 h; method in brief: as §1
[15] = tested on: NCI-H460; assay: Cytotoxicity against human NCI-H460 cells after 2 days by sulforhodamine B assay; settings: NCI-H460, 48 h; method in brief: as §1
[16] = tested on: PC-3; assay: Cytotoxicity against human PC3 cells after 2 days by sulforhodamine B assay; settings: PC-3, 48 h; method in brief: as §1
[17] = Cytotoxicity against human NCI-ADR-RES cells after 2 days by sulforhodamine B assay; settings: 48 h; method in brief: as §1
[18] = tested on: MDA-MB-231; assay: Cytotoxicity against human MDA-MB-231 cells after 2 days by sulforhodamine B assay; settings: MDA-MB-231, 48 h; method in brief: as §1
[19] = tested on: HCT-15; assay: Cytotoxicity against human HCT15 cells after 2 days by sulforhodamine B assay; settings: HCT-15, 48 h; method in brief: as §1
[20] = tested on: UACC-62; assay: Cytotoxicity against human UACC62 cells after 2 days by sulforhodamine B assay; settings: UACC-62, 48 h; method in brief: as §2
[21] = tested on: 786-0; assay: Cytotoxicity against human 786-0 cells after 2 days by sulforhodamine B assay; settings: 786-0, 48 h; method in brief: as §1
[22] = tested on: MOLT-4; assay: Cytotoxicity against human MOLT4 cells after 2 days by sulforhodamine B assay; settings: MOLT-4, 48 h; method in brief: as §1
[23] = tested on: SNB-75; assay: Cytotoxicity against human SNB75 cells after 2 days by sulforhodamine B assay; settings: SNB-75, 48 h; method in brief: as §2
[24] = tested on: Malme-3M; assay: Cytotoxicity against human MALME-3M cells after 2 days by sulforhodamine B assay; settings: 48 h; method in brief: as §1
[25] = tested on: COLO 205; assay: Cytotoxicity against human COLO205 cells after 2 days by sulforhodamine B assay; settings: COLO 205, 48 h; method in brief: as §1
[26] = tested on: UO-31; assay: Cytotoxicity against human UO31 cells after 2 days by sulforhodamine B assay; settings: UO-31, 48 h; method in brief: as §2
[27] = tested on: DU-145; assay: Cytotoxicity against human DU145 cells after 2 days by sulforhodamine B assay; settings: DU-145, 48 h; method in brief: as §1
[28] = tested on: ACHN; assay: Cytotoxicity against human ACHN cells after 2 days by sulforhodamine B assay; settings: 48 h; method in brief: as §1
[29] = tested on: CCRF-CEM; assay: Cytotoxicity against human CCRF-CEM cells after 2 days by sulforhodamine B assay; settings: 48 h; method in brief: as §1
[30] = tested on: SK-MEL-28; assay: Cytotoxicity against human SK-MEL-28 cells after 2 days by sulforhodamine B assay; settings: SK-MEL-28, 48 h; method in brief: as §1
[31] = read-out: LC50 (the source's name)

CC/C(=C(/c1ccc(OCCN(C)C)cc1)c1ccc(OC(=O)CCC(=O)C2=C(C)/C(=C/c3[nH]c(-c4ccc[nH]4)cc3OC)N=C2C)cc1)c1ccccc1
GI50 [1]: 820 nM | LC50 (concentration killing 50% of cells vs time zero) [1]: > 100 µM | TGI [1]: 3.28 µM | GI50 [2]: 2660 nM | LC50 (concentration giving 50% net cell kill) [2]: 55.9 µM | TGI [2]: 10.6 µM | GI50 [3]: 30 nM | LC50 (concentration giving 50% net cell kill) [3]: 39.9 µM | TGI [3]: 2810 nM | GI50 [4]: 2630 nM | LC50 [4]: > 100 µM | TGI [4]: 9.12 µM | GI50 [5]: 1150 nM | TGI [5]: 4.68 µM | CC50 [5, 31]: 64.6 µM | GI50 [6]: 3.09 µM | TGI [6]: 19.1 µM | CC50 [6, 31]: 66.6 µM | GI50 [7]: 11.6 µM | LC50 (concentration killing 50% of cells) [7]: 57.5 µM | TGI [7]: 25.7 µM | GI50 [8]: 2690 nM | LC50 (concentration killing 50% of the cells present at time zero) [8]: 58.3 µM | TGI [8]: 16.1 µM | GI50 [9]: 690 nM | LC50 (concentration giving 50% net cell kill) [9]: > 100 µM | TGI [9]: 5.43 µM | GI50 [10]: 440 nM | LC50 [10]: 45.7 µM | TGI [10]: 11.1 µM | GI50 [11]: 6.53 µM | LC50 [11]: > 100 µM | TGI [11]: 25.2 µM | GI50 [12]: 3.83 µM | LC50 (50% lethal concentration) [12]: 39.9 µM | TGI [12]: 14.3 µM | GI50 [13]: 3.39 µM | TGI [13]: 14.8 µM | CC50 [13, 31]: 79.7 µM | GI50 [14]: 1500 nM | LC50 (concentration killing 50% of cells) [14]: 61.5 µM | TGI [14]: 14.8 µM | GI50 [15]: 3.52 µM | LC50 [15]: > 100 µM | TGI [15]: 14.4 µM | GI50 [16]: 1780 nM | LC50 (concentration killing 50% of cells) [16]: 51.1 µM | TGI [16]: 17.2 µM | GI50 [17]: 3.63 µM | TGI [17]: 16.1 µM | CC50 [17, 31]: 74.5 µM | GI50 [18]: 450 nM | LC50 [18]: 20.3 µM | TGI [18]: 2430 nM | GI50 [19]: 930 nM | LC50 [19]: > 100 µM | TGI [19]: 4.58 µM | GI50 [20]: 1810 nM | TGI [20]: 3.78 µM | CC50 [20, 31]: 7.88 µM | GI50 [21]: 2190 nM | LC50 (concentration killing 50% of cells) [21]: > 100 µM | TGI [21]: 5.77 µM | GI50 [22]: 980 nM | TGI [22]: 4.22 µM | CC50 [22, 31]: > 100 µM | GI50 [23]: 2470 nM | LC50 (concentration killing 50% of starting cells) [23]: 62.9 µM | TGI [23]: 9.92 µM | GI50 [24]: 2730 nM | LC50 [24]: 78.4 µM | TGI [24]: 6.53 µM | GI50 [25]: 1900 nM | LC50 (concentration killing 50% of cells) [25]: > 100 µM | TGI [25]: 7.26 µM | GI50 [26]: 1700 nM | LC50 [26]: 30.1 µM | TGI [26]: 5.1 µM | GI50 [27]: 3.28 µM | LC50 (concentration killing 50% of starting cells) [27]: 41.2 µM | TGI [27]: 16.8 µM | GI50 [28]: 2610 nM | LC50 (concentration killing 50% of cells) [28]: > 100 µM | TGI [28]: 17.1 µM | GI50 [29]: 430 nM | TGI [29]: 7.21 µM | CC50 [29, 31]: > 100 µM | GI50 [30]: 2940 nM | LC50 [30]: 46.3 µM | TGI [30]: 12.7 µM
